Experimental data of several laboratories.
Compare with care: the assays were run in different laboratories.
P2RY14: P2Y purinoceptor 14 (P2RY14, Homo sapiens, UniProt Q15391)
ADRA1B: Alpha-1B adrenergic receptor (ADRA1B, Homo sapiens, UniProt P35368)
Nuclear receptor subfamily 4 group A member 2: Nuclear receptor subfamily 4 group A member 2 (Homo sapiens, UniProt P43354)

O=C(O)c1cc(-c2ccc(-c3ccncc3)cc2)c2ccc(-c3ccc(C(F)(F)F)cc3)cc2c1 — Ki (P2RY14; ligand displacement in cells; flow cytometry): 23.7 nM
COc1ccccc1N1CCN(Cc2cccnc2Oc2ccc(-c3c(C)c(=O)[nH]c(=O)n3C)c(C)c2)CC1 — Ki (ADRA1B; ligand displacement; radioligand): 1390 nM
O=C(O)c1cc(-c2ccc(-n3cc(CCO)nn3)cc2)c2ccc(-c3ccc(C(F)(F)F)cc3)cc2c1 — Ki (P2RY14; ligand displacement in cells; flow cytometry): 89 nM
Cc1cc(Oc2ncccc2CN2CCN(c3ccc(Cl)cc3)CC2)ccc1-c1c(C)c(=O)[nH]c(=O)n1C — Ki (ADRA1B; ligand displacement; radioligand): 2590 nM
Nc1ncnc2c1ncn2[C@@H]1O[C@H](COP(=O)(O)OP(=O)(O)OP(=O)(O)O)[C@@H](O)[C@H]1O — Kd (P2X purinoceptor 7 (P2RX7, Homo sapiens, UniProt Q99572); binding; SPR): 224000 nM
CCN(CC)CCCC(C)Nc1ccnc2cc(Cl)ccc12 (stereo not drawn) — Kd (Nuclear receptor subfamily 4 group A member 2; binding; ITC): 6800 nM
Cc1cc(Oc2ncccc2CN2CCN(CCc3ccccc3)CC2)ccc1-c1c(C)c(=O)[nH]c(=O)n1C — Ki (ADRA1B; ligand displacement; radioligand): 1660 nM
CCC(=O)NS(=O)(=O)c1ccc(-c2c(-c3ccccc3)noc2C)cc1 — Kd (Nuclear receptor subfamily 4 group A member 2; binding; ITC): 1600 nM
CCCCCCCCCCCCCCCC(=O)OC[C@H](COP(=O)(O)O[C@H]1[C@H](O)[C@@H](OP(=O)(O)O)[C@H](OP(=O)(O)O)[C@@H](OP(=O)(O)O)[C@H]1O)OC(=O)CCCCCCCCCCCCCCC — Kd (Heat shock protein beta-1 (HSPB1, Homo sapiens, UniProt P04792); binding; MST): 188 nM
O=c1c(O[C@@H]2O[C@H](CO)[C@H](O)[C@H](O)[C@H]2O)c(-c2ccc(O)c(O)c2)oc2cc(O)cc(O)c12 — Kd (Sortase B (srtB, Staphylococcus aureus, UniProt Q2FZE3); binding; SPR): 198000 nM
O=C(O)c1cc(-c2ccc(-n3nncc3CCOP(=O)(O)O)cc2)c2ccc(-c3ccc(C(F)(F)F)cc3)cc2c1 — Ki (P2RY14; ligand displacement in cells; flow cytometry): 91.3 nM
CCCCCCCCC(=O)c1cc(O)c(O)c(O)c1 — Kd (Nuclear receptor subfamily 4 group A member 2; binding; ITC): 3400 nM
O=C(O)c1cc(-c2ccc(-c3c[nH]nn3)cc2)c2ccc(-c3ccc(C(F)(F)F)cc3)cc2c1 — Ki (P2RY14; ligand displacement in cells; flow cytometry): 2.15 nM
COC(=O)c1cn(C)c2ccc(-c3cccnc3)cc12 — Kd (Nuclear receptor subfamily 4 group A member 2; binding; ITC): 400 nM
Cc1cc(Oc2ncccc2CN2CCN(c3cccc(Cl)c3)CC2)ccc1-c1c(C)c(=O)[nH]c(=O)n1C — Ki (ADRA1B; ligand displacement; radioligand): 646 nM
